Our source for the IC50 values is ChEMBL document CHEMBL1144477, “Design, synthesis and cytotoxic properties of novel 1-[4-(2-alkylaminoethoxy)phenylcarbonyl]-3,5-bis(arylidene)-4-piperidones and related compounds” (Eur J Med Chem, 2007).

Where only a bound is given, the exact number is not on record here.

Holding throughout (type): cell-based
In one assay the test system is SR. The assay is described as follows: Cytotoxicity against human SR cells.
The subject of a further assay is COLO 205. Kind of assay: Cytotoxicity against human COLO205 cells.
The next assay relates to HCT-15. Kind of assay: Cytotoxicity against human HCT15 cells.
Assay [1] is described as follows: Cytotoxicity against human HL60 (TB) cells. The conditions noted are these: HL-60.
The next assay relates to KM12. The assay is described as follows: Cytotoxicity against human KM12 cells.
In the next assay the test system is HCT-116. Kind of assay: Cytotoxicity against human HCT116 cells.
The subject of another assay is HCC 2998. The assay is described as follows: Cytotoxicity against human HCC2998 cells.
The next assay relates to K562. Kind of assay: Cytotoxicity against human K562 cells.
A short description of assay [2]: Cytotoxicity against human NCI49 cell lines.
The next assay has as its system SW-620. Kind of assay: Cytotoxicity against human SW620 cells.
A short description of assay [3]: Cytotoxicity against human RPMI8226 cells. The following applies: RPMI-8226.
A further assay deals with CCRF-CEM. Kind of assay: Cytotoxicity against human CEM cells. The method in brief: (§1)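 Human Molt 4/C8 and CEM T-lymphocytes and murine L1210 cells were each exposed to at least three compound concentrations at 37 °C for 48 h. Growth inhibition was then measured, and IC50 values were derived from it.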
A short description of assay [4]: Cytotoxicity against human Molt4/C8 cells. The conditions noted are these: MOLT-4. The method, boiled down: as §1
For another assay, the system named is L1210. Kind of assay: Cytotoxicity against […] mouse L1210 cells. The method, boiled down:
as §1

As usually defined, the IC50 is the concentration at which inhibition is half-maximal. Low values mean inhibition by little substance, high ones a need for much substance. As for `O=C1/C(=C/c2ccccc2)CNC/C1=C\c1ccccc1`, the IC50 in the assay on SR was 0.209 µM; in the assay on COLO 205 it was 1.55 µM; in the assay on HCT-15 it was 0.631 µM; in assay [1] it was 0.363 µM; in the assay on KM12, 0.794 µM; with HCT-116, 0.182 µM. Besides, the IC50 with HCC 2998 came out at 2 µM; in the assay on K562, 0.49 µM; in [2], 1.62 µM; in the assay on SW-620, 0.575 µM; in assay [3], 0.275 µM.
For the compound `CC[N+](C)(CC)CCOc1ccc(C(=O)N2C/C(=C\c3ccc([N+](=O)[O-])cc3)C(=O)/C(=C/c3ccc([N+](=O)[O-])cc3)C2)cc1`, the IC50 in the assay on CCRF-CEM is 39.3 µM; in assay [4] it was 40.2 µM; in the assay with L1210, 65 µM.
`CC[N+](C)(CC)CCOc1ccc(C(=O)N2C/C(=C\c3ccc(Cl)cc3)C(=O)/C(=C/c3ccc(Cl)cc3)C2)cc1`: the IC50 was 71.2 µM with CCRF-CEM, 55.8 µM in assay [4] and 729 µM in the assay on L1210.
As to `O=C1/C(=C/c2ccccc2)CN(C(=O)c2ccccc2)C/C1=C\c1ccccc1`, the half-inhibitory concentration (IC50) in the assay with CCRF-CEM turned out to be 1.64 µM; in assay [4] it was 1.7 µM; in the assay with L1210, 12 µM.
In the case of `CC[N+](C)(CC)CCOc1ccc(C(=O)N2C/C(=C\c3ccc(C)cc3)C(=O)/C(=C/c3ccc(C)cc3)C2)cc1`, the half-inhibitory concentration (IC50) stood at 22.9 µM with SR; 23.7 µM in the assay on CCRF-CEM; 12.4 µM in assay [4]; 8.91 µM in the assay on COLO 205; 9.33 µM in the assay on HCT-15; 11.8 µM in assay [1]. Moreover, the concentration for half-maximal inhibition (IC50) came out at 9.33 µM in the assay on KM12; 14.1 µM in the assay with HCT-116; 6.17 µM with HCC 2998; 1.35 µM with K562; 7.76 µM in assay [2]; 18.7 µM with L1210. For the same compound, the figures for the concentration for half-maximal inhibition (IC50) (in the assay on SW-620; in [3]) were 10.5 µM and 1.26 µM, respectively.
`COc1ccc(C(=O)N2C/C(=C\c3ccccc3)C(=O)/C(=C/c3ccccc3)C2)cc1`: the IC50 in the assay with CCRF-CEM was determined as 5 µM; in assay [4] it was 2.39 µM; in the assay on L1210, 37.8 µM.
Consider `Cc1ccc(/C=C2\CN(C(=O)c3ccc(OCCN4CCOCC4)cc3)C/C(=C\c3ccc(C)cc3)C2=O)cc1`, for which the concentration for half-maximal inhibition (IC50) with SR amounted to 0.245 µM; with CCRF-CEM it was 1.36 µM; in [4] it was 1.72 µM; in the assay with COLO 205, 1.15 µM; in the assay with HCT-15, 0.832 µM; in assay [1], 1.1 µM. The half-maximal inhibitory concentration (IC50) in the assay with KM12 was 1.12 µM; in the assay on HCT-116, 2.45 µM; in the assay with K562, 0.275 µM; in [2], < 0.708 µM; in the assay with L1210 it was 21.8 µM; in the assay with SW-620 it was 1.02 µM. Moreover, the half-maximal inhibitory concentration (IC50) in assay [3] was 0.115 µM.
With `CCN(CC)CCOc1ccc(C(=O)N2C/C(=C\c3ccccc3)C(=O)/C(=C/c3ccccc3)C2)cc1`, the concentration for half-maximal inhibition (IC50) was 1.65 µM with CCRF-CEM; 1.28 µM in assay [4]; 2.63 µM in the assay with COLO 205; 1.17 µM in the assay with HCT-15; 1.74 µM in the assay on KM12; < 0.01 µM in the assay on HCT-116. Also, the half-maximal inhibitory concentration (IC50) is 0.043 µM in the assay on K562; < 1.38 µM in assay [2]; 8.23 µM in the assay with L1210; 1.35 µM in the assay on SW-620; < 0.01 µM in assay [3].
On to `O=C1/C(=C/c2ccc([N+](=O)[O-])cc2)CN(C(=O)c2ccc(OCCN3CCOCC3)cc2)C/C1=C\c1ccc([N+](=O)[O-])cc1`, for which the results for the IC50 (in the assay with CCRF-CEM; in assay [4]; in the assay with L1210) were 0.379 µM, 0.343 µM and 6.34 µM, respectively.
For `O=C1/C(=C/c2ccccc2)CN(C(=O)c2ccc(OCCN3CCOCC3)cc2)C/C1=C\c1ccccc1`, the 50% inhibitory concentration (IC50) in the assay with CCRF-CEM turned out to be 6.84 µM; in assay [4] it was 8.42 µM; in the assay on COLO 205, 22.9 µM; in the assay with HCT-15, 1.45 µM; in assay [1], 0.562 µM; in the assay with KM12 it was 0.129 µM. The 50% inhibitory concentration (IC50) in the assay on HCT-116 was 0.339 µM; with K562, 0.158 µM; in [2], > 2.63 µM; with L1210, 222 µM; in the assay with SW-620 it was 0.191 µM; in assay [3], 0.123 µM.
For `CCN(CC)CCOc1ccc(C(=O)N2C/C(=C\c3ccc(C)cc3)C(=O)/C(=C/c3ccc(C)cc3)C2)cc1`, the figures for the half-maximal inhibitory concentration (IC50) (in the assay with CCRF-CEM; in assay [4]; in the assay with L1210) were 1.33 µM, 1.32 µM and 2.28 µM, respectively.
On to `Cc1ccc(/C=C2\CN(C(=O)c3ccc(OCCN4CCCCC4)cc3)C/C(=C\c3ccc(C)cc3)C2=O)cc1`, for which the IC50 with CCRF-CEM came out at 1.14 µM; in [4], 0.91 µM; with COLO 205, 6.92 µM; with HCT-15, 1.07 µM; in assay [1], 0.933 µM; with KM12 it was 0.148 µM. Also, the half-maximal inhibitory concentration (IC50) in the assay with HCT-116 was 1.58 µM; in the assay with K562, 0.589 µM; in assay [2] it was 1.38 µM; in the assay on L1210 it was 5.14 µM; in the assay with SW-620 it was 0.339 µM; in [3], 0.123 µM.
Take `CCN(CC)CCOc1ccc(C(=O)O)cc1`: the IC50 was > 500 µM with CCRF-CEM, > 500 µM in assay [4], 2 µM in the assay on HCC 2998 and > 500 µM in the assay on L1210.
Take `CCN(CC)CCOc1ccc(C(=O)N2C/C(=C\c3ccc([N+](=O)[O-])cc3)C(=O)/C(=C/c3ccc([N+](=O)[O-])cc3)C2)cc1`: the 50% inhibitory concentration (IC50) was 0.34 µM in the assay with CCRF-CEM, 0.31 µM in [4] and 3.63 µM in the assay with L1210.
Take `CN(C)CCOc1ccc(C(=O)N2C/C(=C\c3ccc([N+](=O)[O-])cc3)C(=O)/C(=C/c3ccc([N+](=O)[O-])cc3)C2)cc1`: the IC50 in the assay with CCRF-CEM stood at 0.319 µM; in [4], 0.314 µM; in the assay with L1210, 5.19 µM.
As to `O=C1/C(=C/c2ccc([N+](=O)[O-])cc2)CN(C(=O)c2ccc(OCCN3CCCCC3)cc2)C/C1=C\c1ccc([N+](=O)[O-])cc1`, the IC50 with CCRF-CEM was 0.315 µM; in assay [4], 0.33 µM; in the assay on L1210, 4.74 µM.
Take `O=C1/C(=C/c2ccccc2)CN(C(=O)c2ccc(OCCN3CCCCC3)cc2)C/C1=C\c1ccccc1`: the half-maximal inhibitory concentration (IC50) stood at 1.16 µM with CCRF-CEM, 1.48 µM in assay [4] and 8.4 µM in the assay on L1210.
Take `CN(C)CCOc1ccc(C(=O)N2C/C(=C\c3ccccc3)C(=O)/C(=C/c3ccccc3)C2)cc1`: the IC50 came to 1.24 µM with CCRF-CEM, 0.58 µM in assay [4] and 10.2 µM in the assay with L1210.
For `CCN(CC)CCOc1ccc(C(=O)N2C/C(=C\c3ccc(Cl)cc3)C(=O)/C(=C/c3ccc(Cl)cc3)C2)cc1`, the IC50 in the assay on CCRF-CEM worked out at 12.3 µM; in [4], 18.3 µM; with L1210, 47.3 µM.
As for `O=c1[nH]cc(F)c(=O)[nH]1` [FLUOROURACIL], the 50% inhibitory concentration (IC50) in the assay with SR came out at 60.3 µM; with COLO 205, 3.39 µM; with HCT-15 it was 6.61 µM; in assay [1] it was 85.1 µM; in the assay with KM12 it was 7.94 µM; in the assay on HCT-116, 2.04 µM. For the same compound, the 50% inhibitory concentration (IC50) was 5.75 µM in the assay on HCC 2998; 126 µM in the assay on K562; > 29.5 µM in assay [2]; 18.6 µM in the assay with SW-620; 3.55 µM in assay [3].
Regarding `N[C@@H](Cc1ccc(N(CCCl)CCCl)cc1)C(=O)O` [MELPHALAN], the IC50 in the assay with SR amounted to 1.86 µM; in the assay on COLO 205, 66.1 µM; in assay [1], 2.04 µM; in the assay with KM12 it was 43.7 µM; with HCT-116 it was 30.2 µM; in the assay on HCC 2998, 41.7 µM. In addition, the half-maximal inhibitory concentration (IC50) was determined as 43.7 µM with K562, 26.9 µM in [2], 38.9 µM in the assay with SW-620 and 66.1 µM in assay [3].
